From ChEMBL document CHEMBL4325879, “Optimization of substituted cinnamic acyl sulfonamide derivatives as tubulin polymerization inhibitors with anticancer activity” (Bioorg Med Chem Lett, 2018)
Values after ≈ are worked out from the molar mass of the structure shown.

How the values were obtained:
Tubulin = Tubulin (Bos taurus, UniProt Q6B856+Q862L2+Q862F3); assay: Inhibition of bovine brain tubulin polymerization after 20 mins in presence of GTP by spectrophotometric analysis
MCF7 = assay: Antiproliferative activity against human MCF7 cells after 48 hrs by MTT assay; format: functional, cell-based; conditions: MCF7, 48 h
Procedure, shortened: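 MCF-7 human breast cancer cells exposed to compounds for 48 h. Cytotoxicity read by MTT assay. IC50 taken as the concentration giving 50% inhibition of cell growth.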

| Compound | IC50 (Tubulin) | IC50 (MCF7) | pIC50 (Tubulin) |
| --- | --- | --- | --- |
| O=C(/C=C/c1ccc2c(c1)OCCCO2)NS(=O)(=O)c1ccc(F)cc1 | > 100 µM | > 100 µg/mL | – |
| Cc1ccc(S(=O)(=O)NC(=O)/C=C/c2ccc3c(c2)OCCCO3)cc1 | > 100 µM | > 100 µg/mL | – |
| O=C(/C=C/c1ccc2c(c1)OCCO2)NS(=O)(=O)c1ccc(Br)cc1 | > 100 µM | > 100 µg/mL | – |
| O=C(/C=C/c1ccc2c(c1)OCCCO2)NS(=O)(=O)c1ccc(Cl)cc1 | > 100 µM | > 100 µg/mL | – |
| Cc1ccc(S(=O)(=O)NC(=O)/C=C/c2ccc3c(c2)OCCO3)cc1 | 93.33 µM | > 100 µg/mL | 4.03 |
| O=C(/C=C/c1ccc2c(c1)OCCCO2)NS(=O)(=O)c1ccc(Br)cc1 | > 100 µM | > 100 µg/mL | – |
| COc1cc2c(c(OC)c1OC)-c1ccc(OC)c(=O)cc1[C@@H](NC(C)=O)CC2 [COLCHICINE] | – | 0.33 µg/mL (≈ 0.826 µM) | – |

Further lines, results first:

| IC50 (Tubulin) | IC50 (MCF7) | pIC50 (Tubulin) | Compound |
| --- | --- | --- | --- |
| 5.47 µM | 2.16 µg/mL (≈ 6.25 µM) | 5.262 | O=C(/C=C/c1ccc2c(c1)OCCO2)NS(=O)(=O)c1ccccc1 |
| 76.9 µM | 74 µg/mL (≈ 212 µM) | 4.114 | O=C(/C=C/c1ccc2c(c1)OCO2)NS(=O)(=O)c1ccc(F)cc1 |
| 40.85 µM | 48.9 µg/mL (≈ 142 µM) | 4.389 | Cc1ccc(S(=O)(=O)NC(=O)/C=C/c2ccc3c(c2)OCO3)cc1 |
| 87.92 µM | 51.3 µg/mL (≈ 135 µM) | 4.056 | O=C(/C=C/c1ccc2c(c1)OCCO2)NS(=O)(=O)c1ccc(Cl)cc1 |
| 94.72 µM | 47.3 µg/mL (≈ 129 µM) | 4.024 | O=C(/C=C/c1ccc2c(c1)OCO2)NS(=O)(=O)c1ccc(Cl)cc1 |
| 27.46 µM | 52.1 µg/mL (≈ 143 µM) | 4.562 | O=C(/C=C/c1ccc2c(c1)OCCO2)NS(=O)(=O)c1ccc(F)cc1 |
| 51.59 µM | 89 µg/mL (≈ 217 µM) | 4.288 | O=C(/C=C/c1ccc2c(c1)OCO2)NS(=O)(=O)c1ccc(Br)cc1 |
| 49.01 µM | 53.9 µg/mL (≈ 150 µM) | 4.31 | O=C(/C=C/c1ccc2c(c1)OCCCO2)NS(=O)(=O)c1ccccc1 |
| 0.88 µM | 0.17 µg/mL (≈ 0.513 µM) | 6.056 | O=C(/C=C/c1ccc2c(c1)OCO2)NS(=O)(=O)c1ccccc1 |
